Reference: ChEMBL document CHEMBL5149972, “Novel Antimalarial Tetrazoles and Amides Active against the Hemoglobin Degradation Pathway in Plasmodium falciparum” (J Med Chem, 2021)
In brackets after ≈: the same amount, converted by molar mass. Activity calls are given as the source filed them. No cut-off for these calls is given here.

Assays:
Plasmodium falciparum [1] = experiment: Antiplasmodial activity against asexual blood stage Plasmodium falciparum 3D7 infected in human RBC assessed as parasite growth inhibition incubated for 72 hrs by SYBR Green dye based fluorescence assay; format: functional, organism-based; conditions: Plasmodium falciparum, 3D7, Erythrocyte, 72 h
Procedure, shortened: (§1)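 Blood-stage cultures at 2% hematocrit, human O+ RBCs, RPMI 1640 + 25 mM HEPES, 0.5% Albumax-I, 23 mM bicarbonate, 92 μM hypoxanthine. Start at 0.5% parasitemia; 72 h at 37°C, 5% CO₂; freeze-thaw, then SYBR Green in saponin/Triton lysis buffer, 4 h RT dark; fluorescence ex 485/em 535 nm. 10-point curves, technical duplicates or triplicates, final 0.5% DMSO; four-parameter fit gives EC₅₀; mean ± std dev of biological replicates.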

[2] = (§2) Cytotoxicity against human HepG2 cells assessed as reduction in cell viability incubated for 72 hrs by CellTiter-Glo assay; format: toxicity, cell-based; conditions: HepG2 cells
Plasmodium falciparum [3] = experiment: Antiplasmodial activity against Plasmodium falciparum NF54 expressing transgenic luciferase assessed as parasite kill rate at trophozoite stage incubated for 72 hrs by bioluminescence relative rate of kill (BRRoK) assay; format: functional, organism-based; conditions: RBC
Plasmodium falciparum [4] = experiment: Antiplasmodial activity against Plasmodium falciparum NF54 expressing transgenic luciferase assessed as parasite kill rate at trophozoite stage incubated for 6 hrs by bioluminescence relative rate of kill (BRRoK) assay; format: functional, organism-based; conditions: RBC
HepG2 = experiment: as §2; format: toxicity, cell-based; conditions: hepg2, 72 h
Plasmodium falciparum [5] = experiment: Antiplasmodial activity against drug resistant Plasmodium falciparum Dd2 infected in human RBC assessed as parasite growth inhibition incubated for 72 hrs by SYBR Green dye based fluorescence assay; format: functional, organism-based; conditions: Plasmodium falciparum, Dd2, Erythrocyte, 72 h; procedure, shortened: as §1
[6] = Metabolic stability in human liver microsomes assessed as intrinsic clearance per mg of protein at 1 uM incubated for 60 mins presence of NADPH regenerating buffer system by LC-MS analysis; format: ADME, Microsome; conditions: 1 h
[7] = Kinetic solubility of compound in PBS at pH 2 by HPLC analysis; format: physicochemical; conditions: read-out: Kinetic_solubility
[8] = Kinetic solubility of compound in PBS at pH 6.5 by HPLC analysis; format: physicochemical; conditions: read-out: Kinetic_solubility
Plasmodium berghei = experiment: Antiplasmodial activity against liver stage Plasmodium berghei ANKA expressing GFP-Luc-SMCO infected in human HepG2-A16-CD81EGFP cells assessed as reduction in liver-stage development of luciferase-expressing parasite by luciferase reporter gene based bioluminescence assay; format: functional, organism-based
Procedure, shortened: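 Pb-Luc (P. berghei ANKA-GFP-Luc-SMCON) sporozoites infect HepG2-A16-CD81EGFP cells in phenol red-free DMEM with 5% FBS, glutamine, penicillin/streptomycin; compounds scored for blocking liver-stage development by luciferase signal.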

Plasmodium falciparum [9] = experiment: Antiplasmodial activity against Plasmodium falciparum mature stage V gametocyte assessed as inhibition of male gametocyte formation at 25 uM by luciferase reporter assay; format: functional, organism-based
Plasmodium falciparum [10] = experiment: Antiplasmodial activity against Plasmodium falciparum mature stage V gametocyte assessed as inhibition of female gametocyte formation by luciferase reporter assay; format: functional, organism-based
Plasmodium falciparum [11] = experiment: Antiplasmodial activity against Plasmodium falciparum 3D7 infected in human RBC assessed as parasite growth inhibition incubated for 48 hrs by 3H-hypoxanthine incorporation assay; format: functional, organism-based; conditions: 3D7, Erythrocyte
Plasmodium falciparum [12] = experiment: Antiplasmodial activity against Plasmodium falciparum 3D7 assessed as parasite growth inhibition incubated for 48 hrs followed by compound washout further infected in RBC cells for 28 days by hemocrit analysis; format: functional, organism-based
Plasmodium falciparum [13] = experiment: Antiplasmodial activity against Plasmodium falciparum NF54 infected in human RBC assessed as parasite growth inhibition incubated for 72 hrs by SYBR Green dye based fluorescence assay; format: functional, organism-based; conditions: NF54, Erythrocyte
Plasmodium falciparum [14] = experiment: Antiplasmodial activity against chloroquine and pyrimethamine resistant Plasmodium falciparum K1 infected in human RBC assessed as parasite growth inhibition incubated for 72 hrs by SYBR Green dye based fluorescence assay; format: functional, organism-based; conditions: K1, Erythrocyte
Plasmodium falciparum [15] = experiment: Antiplasmodial activity against chloroquine and pyrimethamine resistant Plasmodium falciparum 7G8 infected in human RBC assessed as parasite growth inhibition incubated for 72 hrs by SYBR Green dye based fluorescence assay; format: functional, organism-based; conditions: 7G8, Erythrocyte
Plasmodium falciparum [16] = experiment: Antiplasmodial activity against chloroquine, atovaquone and pyrimethamine resistant Plasmodium falciparum TM90C2B infected in human RBC assessed as parasite growth inhibition incubated for 72 hrs by SYBR Green dye based fluorescence assay; format: functional, organism-based; conditions: Erythrocyte
Plasmodium falciparum [17] = experiment: Antiplasmodial activity against piperaquine and pyrimethamine resistant Plasmodium falciparum RF12 infected in human RBC assessed as parasite growth inhibition incubated for 72 hrs by SYBR Green dye based fluorescence assay; format: functional, organism-based; conditions: RF12, Erythrocyte
Plasmodium falciparum [18] = experiment: Antiplasmodial activity against chloroquine and pyrimethamine resistant Plasmodium falciparum Dd2 infected in human RBC assessed as parasite growth inhibition incubated for 72 hrs by SYBR Green dye based fluorescence assay; format: functional, organism-based; conditions: Dd2, Erythrocyte
Procedure, shortened: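 O+ human RBCs at 2% hematocrit and 0.5% starting parasitemia, in RPMI 1640 with 25 mM HEPES, 0.5% Albumax-I, bicarbonate and hypoxanthine. Serial dilutions in triplicate, 0.5% DMSO final, 72 h at 37°C, 5% CO2. Frozen at −80°C, lysed with SYBR Green in saponin/Triton buffer for 4 h in the dark. Ex 485/em 535 nm. EC50 from four-parameter fit; biphasic fit where curves were biphasic.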

Plasmodium falciparum [19] = experiment: Antiplasmodial activity against chloroquine resistant Plasmodium falciparum Dd2-GC03 mutant replaced with 3D7 pfcrt sequence at endogenous pfcrt Dd2 locus infected in human RBC assessed as parasite growth inhibition incubated for 72 hrs by SYBR Green dye based fluorescence assay; format: functional, organism-based; conditions: Erythrocyte
Procedure, shortened: (§3)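 Gene-edited Dd2 lines with the endogenous pfcrt locus replaced by zinc-finger nuclease editing. Concentration-response curves run with technical duplicates at each concentration; values are the average of two biological replicates, with std dev given where more replicates were collected.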

Plasmodium falciparum [20] = experiment: Antiplasmodial activity against chloroquine resistant Plasmodium falciparum Dd2-Dd2 mutant replaced with recombinant Dd2 sequence at endogenous pfcrt Dd2 locus infected in human RBC assessed as parasite growth inhibition incubated for 72 hrs by SYBR Green dye based fluorescence assay; format: functional, organism-based; conditions: Erythrocyte; procedure, shortened: as §3
Plasmodium falciparum [21] = experiment: Antiplasmodial activity against chloroquine and piperaquine resistant Plasmodium falciparum Dd2-M343L mutant replaced with endogenous pfcrt locus with the recombinant Dd2 sequence and the PPQ resistance-conferring M343L at endogenous pfcrt Dd2 locus infected in human RBC assessed as parasite growth inhibition incubated for 72 hrs by SYBR Green dye based fluorescence assay; format: functional, organism-based; conditions: Erythrocyte; procedure, shortened: as §3
Plasmodium falciparum [22] = experiment: Antiplasmodial activity against lab-derived […] resistant Plasmodium falciparum Dd2-PfeEF2 mutant infected in human RBC assessed as parasite growth inhibition incubated for 72 hrs by SYBR Green dye based fluorescence assay; format: functional, organism-based; conditions: Erythrocyte
Plasmodium falciparum [23] = experiment: Antiplasmodial activity against lab-derived MMV390048 resistant Plasmodium falciparum Dd2-Pfpi4K mutant infected in human RBC assessed as parasite growth inhibition incubated for 72 hrs by SYBR Green dye based fluorescence assay; format: functional, organism-based; conditions: Erythrocyte
Plasmodium falciparum [24] = experiment: Antiplasmodial activity against lab-derived DSM265 resistant Plasmodium falciparum Dd2-PfDHODH mutant infected in human RBC assessed as parasite growth inhibition incubated for 72 hrs by SYBR Green dye based fluorescence assay; format: functional, organism-based; conditions: Erythrocyte
Plasmodium falciparum [25] = experiment: Antiplasmodial activity against lab-derived ELQ300 resistant Plasmodium falciparum Dd2-PfCytB mutant infected in human RBC assessed as parasite growth inhibition incubated for 72 hrs by SYBR Green dye based fluorescence assay; format: functional, organism-based; conditions: Erythrocyte
Hemozoin = experiment: Inhibition of Beta-hematin assessed as bis-pyridyl-Fe(III)PPIX complex formation incubated for 5 hrs by NP40 detergent-mediated colorimetric assay
[26] = Inhibition of hemozoin formation in sorbitol-synchronized early ring stage plasmodium falciparum NF54 trophozoites assessed as fold increase in free heme-Fe level at 3 times EC50 incubated for 32 hrs by flow cytometry analysis; format: functional
Procedure, shortened: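 Trophozoites were saponin-released (0.05%), PBS-washed, counted by flow cytometry, then hypotonically lysed and sonicated. Heme was fractionated with HEPES, SDS, pyridine and NaOH and read as Fe(III)heme–pyridine absorbance against a heme standard curve (fg/cell). Three biological replicates; Student's t-test.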

Plasmodium falciparum [27] = experiment: Inhibition of hemozoin formation in sorbitol-synchronized early ring stage plasmodium falciparum NF54 trophozoites assessed as increase in free heme level at 0.5 to 3 times EC50 incubated for 32 hrs by flow cytometry analysis; format: functional; conditions: DDE = dose-dependent effect
Plasmodium falciparum [28] = experiment: Inhibition of hemozoin formation in sorbitol-synchronized early ring stage plasmodium falciparum NF54 trophozoites assessed as increase in free heme-Fe level at 0.5 to 3 times EC50 incubated for 32 hrs by flow cytometry analysis; format: functional; conditions: DDE = dose-dependent effect
Plasmodium falciparum [29] = experiment: Inhibition of hemozoin formation in sorbitol-synchronized early ring stage plasmodium falciparum NF54 trophozoites assessed as decrease in free hemozoin level at 0.5 to 3 times EC50 incubated for 32 hrs by flow cytometry analysis; format: functional; conditions: DDE = dose-dependent effect
Plasmodium falciparum [30] = experiment: Inhibition of hemozoin formation in sorbitol-synchronized early ring stage plasmodium falciparum NF54 trophozoites assessed as decrease in free hemozoin-Fe level at 0.5 to 3 times EC50 incubated for 32 hrs by flow cytometry analysis; format: functional; conditions: DDE = dose-dependent effect

Compound | EC50 (Plasmodium falciparum [1]) | CC50 at 72 h [2] | Activity (Plasmodium falciparum [3]) | Activity (Plasmodium falciparum [4]) | CC50 (HepG2) | EC50 (Plasmodium falciparum [5]) | CLH [6] | solubility kinetic [7] | solubility kinetic [8] | EC50 (Plasmodium falciparum [11]) | also measured
CC(=O)c1ccc(NC(=O)c2ccc(NC(=O)C3COc4ccccc4O3)cc2)cc1 (stereo unspecified) | 0.71 µM | > 30 µM | Active | Active |  |  |  |  |  |  | 
CCC(C(=O)Nc1cccc(Cl)c1)N1C(=O)C(C)N=C(c2ccccc2)c2ccccc21 (stereo unspecified) | 0.31 µM | > 30 µM | Active | Active |  |  |  |  |  |  | 
Cc1ccccc1N(C)C(=O)C(c1cccnc1)N(Cc1cc(C(F)(F)F)ccc1F)C1CC1 (racemic) | 0.31 µM |  |  |  | > 30 µM | 0.46 µM | 548 µL/min/mg | > 47 µg/mL | 1.5 µg/mL (≈ 3.18 µM) |  | EC50 (Plasmodium berghei): 7 µM; EC50 (Plasmodium falciparum [9]): 60 µM; EC50 (Plasmodium falciparum [10]): > 25 µM
O=C(C(c1cccnc1)N(Cc1cccc(C(F)(F)F)c1)C1CC1)N1CCCCC1 (racemic) | 1.8 µM |  |  |  | > 20 µM | 4.2 µM | 244 µL/min/mg | > 100 µg/mL | 25 µg/mL (≈ 59.9 µM) |  | 
Cc1ccccc1-n1nnnc1C(c1cncnc1)N(Cc1cccc(C(F)(F)F)c1)C1CC1 (racemic) | 0.4 µM | 33 µM |  |  |  | 1.8 µM |  | 1.5 µg/mL (≈ 3.22 µM) | 1.5 µg/mL (≈ 3.22 µM) | 1.7 µM | Activity (Plasmodium falciparum [12]): Active; EC50 (Plasmodium falciparum [13]): 0.83 µM; EC50 (Plasmodium falciparum [14]): 0.46 µM; EC50 (Plasmodium falciparum [15]): 0.16 µM; EC50 (Plasmodium falciparum [16]): 0.66 µM; EC50 (Plasmodium falciparum [17]): 1.1 µM; EC50 (Plasmodium falciparum [18]): 1.8 µM; EC50 (Plasmodium falciparum [19]): 4.8 µM; EC50 (Plasmodium falciparum [20]): 2.4 µM; EC50 (Plasmodium falciparum [21]): 0.9 µM; EC50 (Plasmodium falciparum [22]): 1.6 µM; EC50 (Plasmodium falciparum [23]): 2 µM; EC50 (Plasmodium falciparum [24]): 2 µM; EC50 (Plasmodium falciparum [25]): 2 µM; IC50 (Hemozoin): 310 µM; fold change (FC) [26]: 6
COc1ccc(C(F)(F)F)cc1CN(C1CC1)C(c1cccnc1)c1nnnn1-c1ccccc1C (racemic) | 0.49 µM |  |  |  |  | 0.48 µM | 154 µL/min/mg | 12.5 µg/mL (≈ 25.3 µM) | 1.6 µg/mL (≈ 3.24 µM) |  | 
Cc1ccccc1N(C)C(=O)C(c1cccnc1)N(Cc1cccc(C(F)(F)F)c1)C1CC1 (racemic) | 0.34 µM |  |  |  | > 30 µM | 0.59 µM | 781 µL/min/mg | > 100 µg/mL | 6.3 µg/mL (≈ 13.9 µM) |  | 
Cc1ccccc1N(C)C(=O)C(c1cncnc1)N(Cc1cccc(C(F)(F)F)c1)C1CC1 (racemic) | 0.4 µM |  |  |  | > 30 µM | 0.79 µM | 531 µL/min/mg | 11 µg/mL (≈ 24.2 µM) | > 45 µg/mL |  | 
C[C@@H]1CC[C@H]2[C@@H](C)C(=O)O[C@@H]3O[C@@]4(C)CC[C@@H]1[C@]32OO4 [ARTEMISININ] | 0.013 µM | > 30 µM | Active | Active |  |  |  |  |  | 0.03 µM | 
O=C1C(O)=C([C@H]2CC[C@H](c3ccc(Cl)cc3)CC2)C(=O)c2ccccc21 [ATOVAQUONE] | 0.0013 µM | > 30 µM | Active | Active |  |  |  |  |  | 0.001 µM | 
CCN(CC)CCCC(C)Nc1ccnc2cc(Cl)ccc12 (stereo unspecified) [CHLOROQUINE] | 0.014 µM | > 30 µM | Active | Active |  |  |  |  |  | 0.021 µM | IC50 (Hemozoin): 19 µM; inhibition (Plasmodium falciparum [27]): Dde; inhibition (Plasmodium falciparum [28]): Dde; inhibition (Plasmodium falciparum [29]): Dde; inhibition (Plasmodium falciparum [30]): Dde
Cc1cc(Nc2ccc(S(F)(F)(F)(F)F)cc2)n2nc(C(C)(F)F)nc2n1 [DSM-265] | 0.005 µM | > 30 µM | Active | Active |  |  |  |  |  |  | 
